PubChem BioAssay
Values without a mark were called inactive. Inconclusive results are not listed. Calls of active or inactive are those of the source.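 How the source made its calls, unless noted: active means growth inhibition above 25% in both replicates, a cutoff set 3 SD above the mean; inconclusive means above 25% in only one replicate; inactive means the rest.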

What was measured:
[1] = S. cerevisiae growth inhibition in permissive medium (OD615), pilot counter-assay for S. cerevisiae lifespan shortening project, permissive growth control (AID 705); conditions: OD615, 24 h, at 10 µM, stronger effect = higher value
In short: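 System: Engineered DeaD yeast | Buffer or medium: SC raffinose/galactose permissive medium | Doses: 10 µM single dose, 0.25% DMSO | Times: 24 h exposure, 30 °C | Measured by: OD615 turbidity read | Read-out: Yeast growth inhibition indicated by reduced 24 h OD615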

[2] = S. cerevisiae growth inhibition in restrictive medium, OD615, pilot screen, restrictive growth control, yeast lifespan reduction project (AID 706;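 active means growth inhibition above a set limit, 3 SD over mean compound inhibition, in both replicates, cut at about 43% in these data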;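 further: modified DeaD lifespan yeast strain shifted to restrictive glucose medium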); conditions: OD615, 48 h, at 10 µM, stronger effect = higher value
In short: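 Assay system: engineered S. cerevisiae DeaD strain; Buffer or medium: CSMM-D glucose medium; Dosing: 10 µM compound, 0.25% DMSO; Times: cell pre-growth 4 h, compound exposure 48 h, 30 °C; Detection: absorbance (optical density) measured at 615 nm.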

[3] = doxorubicin toxicity protection in MRP-1 cells – H69AR cells, CellTiter-Glo, duplicate, MRP-1 activator project, pilot screen (AID 807;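 active means viability increase at or above a cutoff of the median across tested compounds plus 3 SD, cut at about 8.5% in these data, passing the limit was not always enough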;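 further: compound pretreatment 18-22 h then 72 h combined with doxorubicin; 0% = doxorubicin alone and 100% = vehicle without doxorubicin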); conditions: H69AR viability with doxorubicin, CellTiter-Glo luminescence; at 10 µM; stronger effect = higher value
[4] = viability of HCT116 without oncogenic beta-catenin – human colon tumor cells, pilot screen (AID 823;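 active means cell viability at or below a set limit in both duplicate runs, the limit being the all-compound median minus 4 SD, cut at about 23% in these data, passing the limit was not always enough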;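 further: 0% = wells killed by 20 µM Hyamine and 100% = untreated DMSO cell wells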); conditions: HCT116 beta-catenin knockout viability, CellTiter-Glo, 60 h; at 10 µM; stronger effect = lower value
[5] = viability of PTEN-null HCT116 cells – cell-based, HCT116 clonal line, CellTiter-Glo, pilot screen (AID 824;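 active means viability at or below 27.92% in each of two runs, the all-compound median minus 4 SD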;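 further: 0% = 20 µM Hyamine control and 100% = vehicle cell control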); conditions: HCT116 PTEN-deleted viability, 60 h, at 10 µM, stronger effect = lower value
[6] = RAM pathway blockade in budding yeast – dse1pr::URA3 reporter, 5-FOA selection, pilot screen (AID 869;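 active means inhibition over a set limit, the all-compound mean plus 3 SD, in both replicate runs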;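 further: 0% = DMSO wells with no growth and 100% = 10 µM 1-NA-PP1 with full growth; RAM network block rescues cells from 5-FOA so hits raise OD615 growth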); conditions: S. cerevisiae dse1pr::URA3 5-FOA growth, OD615, 2 d; at 10 µM; stronger effect = higher value; strain carries analog-sensitive mutant Cbk1 kinase
[7] = RAM signaling pathway blockade in yeast – S. cerevisiae, Pdr1DBD-CYC8 efflux-inhibited sensitized strain, primary screen (AID 1298;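 active means RAM network inhibition above 8.4% in each of two replicates, 3 SD over the compound average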;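 further: 0% = DMSO untreated cells without growth and 100% = 10 µM 1-NA-PP1 full growth; higher means more yeast growth rescued from 5-FOA killing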); conditions: S. cerevisiae cbk1-as DSE1-URA3 strain, 5-FOA growth OD615, 2 d; at 50 µM; stronger effect = higher value

Row | Compound | growth inhibition [1] | growth inhibition [2] | viability increase [3] | viability [4] | viability [5] | inhibition [6] | RAM network inhibition [7]
1 | Cc1ccccc1NC(=O)CSc1[nH]c(=O)cc(C)c1C#N | -1.3% | 11.7% | -0.42% | 108% | 101% | 2.41% | 1.7%
2 | CCOc1ccc(N2C(=O)CC(Sc3nc(C)cc(C)n3)C2=O)cc1 (configuration not stated) | -3.95% | 1.55% | -1.4% | 108% | 98.9% | 0.24% | 3.27%
3 | CCn1c(SCC(=O)Nc2cccc(F)c2)nc2c(c1=O)SC(C)C2 (configuration not stated) | -11.8% | -1.47% | -0.53% | 94.8% | 86.8% | 1.57% | 4.64%
4 | CN1CCN(S(=O)(=O)c2ccc3c4c(cccc24)C(=O)N3)CC1 | -11.8% | -4.42% | -2% | 110% | 96.4% | 1.18% | 1.28%
5 | O=C(NC1CCCCC1)N1CCCc2ccccc21 | 2.93% | -1.39% | -4.89% | 86.1% | 84% | 0.345% | -1.17%
6 | Cc1ccc2oc(=O)c3cnn(CC(=O)N4CCN(c5ccccn5)CC4)c3c2c1 | -7.07% | -17.7% | -1.28% | 91.8% | 87.6% | 1.41% | -0.31%
7 | COc1ccccc1-c1nnc(NC(=O)C(C)SC2=NCCS2)s1 (configuration not stated) | 5.92% | 48.7% (active) | -4.43% | 83.4% | 91.2% | -0.115% | 6.22%
8 | Cc1ccccc1-n1c(SC/C(O)=C(\C#N)c2nc3ccccc3[nH]2)nnc1-c1ccncc1 | 2.37% | 19.1% | -3.4% | 93.5% | 81.7% | 2.92% | 2.28%
9 | COc1ccc(N=C2SC(C(=O)O)CC(=O)N2C)cc1 (configuration not stated) | -5.94% | 7.82% | -0.87% | 98.1% | 101% | 0.35% | 3.61%
10 | Cc1cc(Cl)ccc1N=Cc1c(O)n(C)c(=O)n(C)c1=O | 1.62% | 1.2% | 2.36% | 106% | 105% | 0.11% | -1.25%
11 | C1CCc2c(nc3nnnn3c2N2CCOCC2)C1 | -0.9% | 3.85% | 1.82% | 107% | 98.4% | 1.07% | 5.8%
12 | COc1ccc(NC(=O)CSc2nnc(Cn3c(=O)sc4ccccc43)n2C)cc1OC | -10.7% | -14.9% | -2.38% | 86.5% | 92.2% | 1.91% | 4.34%
13 | CCCCOC(=O)c1ccc(NC(=O)CSCc2n[nH]c(=O)[nH]2)cc1 | -1.44% | -3.24% | 0.11% | 98.3% | 102% | 0.475% | 1.48%
14 | COc1ccc(CCNC(=O)c2cc3ccccn3n2)c(OC)c1OC | -3.78% | 7.63% | -0.02% | 112% | 106% | 1.92% | -0.2%
15 | Cc1ccc(C)c(SCC(=O)OCC(=O)Nc2ccc(S(=O)(=O)N3CCOCC3)cc2)c1 | -20.4% | -17.7% | -1.73% | 97.8% | 92.9% | 1.02% | 5.86%
16 | O=C(O)CC1C(=O)NCCN1Cc1ccc(F)c(F)c1 (configuration not stated) | -11.2% | 3.21% | -1.31% | 99.4% | 88.2% | 3.32% | -0.21%
17 | O=C(CCc1ccccc1)Nc1nnc(-c2cccs2)o1 | -12.3% | -2.62% | -4.02% | 103% | 97.3% | 1.6% | 3.35%
18 | O=c1oc2ccccc2n1Cc1ccccc1Cl | -1.38% | 8.91% | -0.37% | 97.1% | 99.5% | 1.56% | 0.31%

Row | Compound | growth inhibition [1] | growth inhibition [2] | viability increase [3] | viability [4] | viability [5] | inhibition [6] | RAM network inhibition [7]
19 | CCCC(=N)C1=C(O)CC(CC(C)SCC)CC1=O (configuration not stated) | -5.42% | 5.29% | -1.06% | 97.5% | 103% | 0.49% | -1.1%
20 | COc1ccc(C2C3=C(CCCC3=O)Nc3nc(SCc4ccc(C(=O)O)cc4)nn32)cc1OC (configuration not stated) | -7.69% | -1.59% | -0.88% | 92.8% | 95.3% | 3.18% | 3.48%
21 | COC(=O)c1ccc(N2CCOCC2)c(NC(=O)Nc2cccc(OC)c2)c1 | -14.5% | -8.03% | -5.3% | 84.4% | 77.1% | 1.09% | 5.95%
22 | CCc1ccc(S(=O)(=O)NCc2csc(-c3cccnc3)n2)s1 | -13.1% | 1.16% | -0.39% | 103% | 101% | 2.68% | 2.28%
23 | COc1ccc(NC(=O)NCCCN2CCCC2=O)cc1 | -2.73% | 8.62% | 0.12% | 105% | 103% | 0.945% | -0.16%
24 | CC(=O)c1cccc(NC(=O)Cn2cc3c(n2)CCCC3)c1 | -3.74% | -0.095% | -3.04% | 97.5% | 96.7% | 0.1% | 2.14%
25 | Cc1sc2nc(SCC(=O)N3CCCC3)[nH]c(=O)c2c1C | -0.89% | -6.9% | -1.34% | 104% | 98% | 0.26% | 1.77%
26 | O=c1c(/C=N/O)c(Nc2ccccc2)nc2ccccn12 | -10.8% | 10.2% | -6.27% | 93.8% | 76.5% | 0.56% | 4.18%
27 | Cc1ccc(NC(=O)C2CCCN(S(=O)(=O)c3ccc4c(c3)oc(=O)n4C)C2)nc1 (configuration not stated) | -7.92% | -2.67% | -0.05% | 101% | 101% | 1.09% | -2.07%
28 | N#Cc1c2n(c3c(-c4ccccc4)ncnc13)CCC2 | -12.9% | -11.2% | -2.25% | 104% | 98.7% | 2.73% | 3.93%
29 | CCOC(=O)C1CCN(CC(O)COc2ccc(C(C)(C)CC)cc2)CC1 (configuration not stated) | -14% | -10.4% | -4.71% | 65.6% | 73.5% | -0.58% | 0.78%
30 | CCN(CC)c1cccc(OC2=NS(=O)(=O)c3ccccc32)c1 | -1.53% | 0.2% | -1.25% | 99.1% | 97.8% | 1.63% | 5.72%
31 | O=C(CN(Cc1ccccc1F)S(=O)(=O)c1ccc(Cl)cc1)NCCCO | -12.7% | -2.21% | -2.15% | 102% | 93.7% | 0.495% | 1.84%
32 | COc1c(Cl)cc(-c2noc(C)c2C(=O)NCc2ccc3c(c2)OCO3)cc1Cl | -16.4% | -10.4% | -1.08% | 89% | 84% | 1.19% | 4.27%
33 | O=C(CCN1C(=O)c2ccccc2C1=O)OCn1nnc2ccccc2c1=O | -14.7% | -15.3% | -0.15% | 107% | 100% | 4.12% | 2.39%
34 | O=C(O)CC(C(=O)NC1CCCCC1)C1CCCO1 (configuration not stated) | -1.02% | -15.1% | -1.68% | 98.3% | 102% | 0.36% | 1.76%
35 | Cc1ccc(S(=O)(=O)N2C(=S)SCC2(C)C)cc1 | -0.04% | 14.3% | -1.47% | 91.9% | 83.5% | -1.13% | 0.51%
36 | CCOC(=O)C1CCCN(C(=O)CN(c2ccc(OC)cc2)S(=O)(=O)c2c(C)noc2C)C1 (configuration not stated) | -7.31% | -7.06% | -2.84% | 102% | 93.8% | 1.58% | 1.13%
